Data from ChEMBL document CHEMBL1127414 (J Med Chem, 1994).

Tests used:
[1] = target: T1, Squalene synthase (Mus musculus) (UniProt P53798); assay: Tested for the effective dose required for the incorporation of [5-3H]-mevalonolactone into cholesterol by in vivo mouse assay by peroral administration; format: functional, organism-based
T1 sequence (whole entry): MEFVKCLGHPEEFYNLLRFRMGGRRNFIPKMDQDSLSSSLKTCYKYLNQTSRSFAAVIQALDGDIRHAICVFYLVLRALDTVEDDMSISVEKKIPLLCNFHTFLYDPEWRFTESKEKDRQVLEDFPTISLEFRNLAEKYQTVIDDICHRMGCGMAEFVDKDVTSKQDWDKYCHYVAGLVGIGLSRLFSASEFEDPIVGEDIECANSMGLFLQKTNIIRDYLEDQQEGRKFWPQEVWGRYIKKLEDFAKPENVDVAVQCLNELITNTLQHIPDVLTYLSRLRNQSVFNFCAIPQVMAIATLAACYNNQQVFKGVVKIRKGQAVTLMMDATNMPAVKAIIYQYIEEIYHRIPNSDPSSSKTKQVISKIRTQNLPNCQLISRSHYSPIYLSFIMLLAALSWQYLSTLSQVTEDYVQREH
Outline: (§1)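 Female Swiss Webster mice (~25 g), six per group, dosed po by gavage with inhibitor suspended in 5% emulphor. 30 min later, 0.5 μCi/mouse [5-3H]mevalonolactone in saline given sc. Livers removed 30 min after that and saponified in KOH/EtOH overnight at 55 °C, then petroleum-ether extracted. Nonsaponifiable dpm counted. Compounds first tested at a single dose (typically 12 or 24 mg/kg).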

Squalene synthase = target: T2, Squalene synthase (Rattus norvegicus, UniProt Q02769); assay: Tested for inhibition against squalene synthase enzyme in rat liver
T2 sequence (Q02769 whole entry): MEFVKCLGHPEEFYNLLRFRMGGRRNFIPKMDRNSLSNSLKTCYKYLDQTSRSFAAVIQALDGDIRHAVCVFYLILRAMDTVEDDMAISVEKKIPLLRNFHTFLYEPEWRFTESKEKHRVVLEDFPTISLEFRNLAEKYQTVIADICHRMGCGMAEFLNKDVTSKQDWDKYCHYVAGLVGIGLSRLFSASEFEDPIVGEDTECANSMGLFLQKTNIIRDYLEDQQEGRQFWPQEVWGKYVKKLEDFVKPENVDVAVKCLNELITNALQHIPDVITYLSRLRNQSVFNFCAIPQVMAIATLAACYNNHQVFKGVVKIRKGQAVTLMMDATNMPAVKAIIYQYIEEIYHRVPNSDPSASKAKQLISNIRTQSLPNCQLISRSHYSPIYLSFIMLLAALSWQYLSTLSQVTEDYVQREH

[2] = target: T3, Squalene synthase (Rattus norvegicus) (UniProt Q02769); assay: Concentration required to inhibit rat liver squalene synthase enzyme relative to control (L-694,599)
T3 sequence (whole entry): T2 sequence (Q02769 whole entry)
Outline: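 Enzyme from rat liver. […] Inhibitors added in DMSO (0.3% final) as 3-fold serial dilutions, usually up to 30 ng/mL (about 40 nM). IC50 read from % inhibition vs log concentration.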

Mus musculus = assay: Ability to inhibit the incorporation of [5-3H]-mevalonolactone into cholesterol by in vivo mouse assay by peroral administration at a dose of 24 mg/kg; format: functional; details: route oral; outline: as §1

Row | Structure (SMILES) | ED50 [1] [mg/kg] | IC50 (Squalene synthase) [nM] | Relative activity [2] | inhibition in vivo at 24 mg/kg (Mus musculus) [%]
1 | C=C(CCC12OC(C(=O)O)C(O)(C(=O)O)C(C(=O)O)(O1)[C@H](OC(=O)[C@@H](C)CC)[C@H]2O)[C@@H](OC(C)=O)[C@H](C)Cc1ccccc1 (stereo partly specified) | 24 | 18 | 0.04 | 
2 | C=C(CCC12OC(C(=O)O)C(O)(C(=O)O)C(C(=O)O)(O1)[C@H](OCCC(C)C)[C@H]2O)[C@@H](OC(C)=O)[C@H](C)Cc1ccccc1 (stereo partly specified) | 9 | 2.3 | 0.09 | 
3 | C=C(CCC12OC(C(=O)O)C(O)(C(=O)O)C(C(=O)O)(O1)[C@H](OC(=O)CC)[C@H]2O)[C@@H](OC(C)=O)[C@H](C)Cc1ccccc1 (stereo partly specified) | 12 | 11 | 0.02 | 
4 | CCCC(=O)O[C@@H]1[C@@H](O)C2(CCCCCCc3ccccc3)OC(C(=O)O)C(O)(C(=O)O)C1(C(=O)O)O2 (stereo partly specified) |  | 362 | 0.0008 | -6
5 | C=C(CCC12OC(C(=O)O)C(O)(C(=O)O)C(C(=O)O)(O1)[C@H](OC(=O)CCC)[C@H]2O)[C@@H](OC(=O)CCC)[C@H](C)Cc1ccccc1 (stereo partly specified) |  | 9.7 | 0.027 | 1
6 | C=C(CCC12OC(C(=O)O)C(O)(C(=O)O)C(C(=O)O)(O1)[C@H](OC(=O)OCC)[C@H]2O)[C@@H](OC(C)=O)[C@H](C)Cc1ccccc1 (stereo partly specified) | 9 | 9.2 | 0.02 | 
7 | C=C(CCC12OC(C(=O)O)C(O)(C(=O)O)C(C(=O)O)(O1)[C@H](OC(=O)CCCOC)[C@H]2O)[C@@H](OC(C)=O)[C@H](C)Cc1ccccc1 (stereo partly specified) | 20 | 25 | 0.03 | 
8 | CC[C@H](C)C[C@H](C)CCC(=O)O[C@@H]1[C@@H](O)C2(CCCCc3ccccc3)OC(C(=O)O)C(O)(C(=O)O)C1(C(=O)O)O2 (stereo partly specified) |  | 137 | 0.002 | 
9 | C=C(CCC12OC(C(=O)O)C(O)(C(=O)O)C(C(=O)O)(O1)[C@H](OC(=O)NCCC[C@@H](C)C[C@@H](C)CC)[C@H]2O)[C@@H](OC(C)=O)[C@H](C)Cc1ccccc1 (stereo partly specified) |  | 0.8 | 0.25 | -2
10 | C=C(CCC12OC(C(=O)O)C(O)(C(=O)O)C(C(=O)O)(O1)[C@H](OC(=O)NC(C)C)[C@H]2O)[C@@H](OC(C)=O)[C@H](C)Cc1ccccc1 (stereo partly specified) | 6 | 8 | 0.05 | 
11 | C=C(CCC12OC(C(=O)O)C(O)(C(=O)O)C(C(=O)O)(O1)[C@H](OC(C)=O)[C@H]2O)[C@@H](OC(C)=O)[C@H](C)Cc1ccccc1 (stereo partly specified) | 18 | 36.1 | 0.02 | 
12 | C=C(CCC12OC(C(=O)O)C(O)(C(=O)O)C(C(=O)O)(O1)[C@H](OCCC)[C@H]2O)[C@@H](OC(C)=O)[C@H](C)Cc1ccccc1 (stereo partly specified) | 8 | 10 | 0.05 | 
13 | C=C(CCC12OC(C(=O)O)C(O)(C(=O)O)C(C(=O)O)(O1)[C@H](OC(=O)OC(C)C)[C@H]2O)[C@@H](OC(C)=O)[C@H](C)Cc1ccccc1 (stereo partly specified) | 10 | 3 | 0.1 | 
14 | C=C(CCC12OC(C(=O)O)C(O)(C(=O)O)C(C(=O)O)(O1)[C@H](OC(=O)OC)[C@H]2O)[C@@H](OC(C)=O)[C@H](C)Cc1ccccc1 (stereo partly specified) | 9 | 3.5 | 0.06 | 
15 | C=C(CCC12OC(C(=O)O)C(O)(C(=O)O)C(C(=O)O)(O1)[C@H](OC(=O)NC)[C@H]2O)[C@@H](OC(C)=O)[C@H](C)Cc1ccccc1 (stereo partly specified) | 11 |  |  | 
16 | CC(/C=C/CCC(=O)O[C@@H]1[C@@H](O)C2(CCCCC(C)Cc3ccccc3)OC(C(=O)O)C(O)(C(=O)O)C1(C(=O)O)O2)CCCc1ccccc1 (stereo partly specified) |  | 0.14 | 1 | 8
17 | C=C(CCC12OC(C(=O)O)C(O)(C(=O)O)C(C(=O)O)(O1)[C@H](OCCCC)[C@H]2O)[C@@H](OC(C)=O)[C@H](C)Cc1ccccc1 (stereo partly specified) | 12 | 2 | 0.08 | 
18 | C=C(CCC12OC(C(=O)O)C(O)(C(=O)O)C(C(=O)O)(O1)[C@H](OC(=O)NCCCCCCCCCCCCCC)[C@H]2O)[C@@H](OC(C)=O)[C@H](C)Cc1ccccc1 (stereo partly specified) |  | 0.28 | 0.5 | 12
